Laboratory results reported in article PMC10325562 (Circulation, 2023).
“Also recorded” adds a separate entry of the source. Where two headings read alike, the source gives them in different places.

Key:
PCSK9 in human plasma = PCSK9 in human plasma (Homo sapiens, UniProt Q8NBP7); experiment: In vitro titration of PCSK9 in human plasma; format: binding
How it was run: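 Pooled EDTA-anticoagulated plasma (human, n=20 donors; or cynomolgus monkey) spiked with test compound at 0, 0.3, 1, 3, 5, 10, 50, 100, 500 and 1000 nM, from 0.1 mM DMSO stocks. Incubated 30 min at 25°C. Target engagement measured on 50 μL aliquots by affinity capture, enzymatic digestion and LC-MS/MS.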

[1] = Passive permeability in MDCKII cells; settings: MDCK, pH 7.4
[2] = Study-001 single oral dose plasma pharmacokinetics; format: in vivo, human; settings: 200 mg single dose
[3] = Study-001 safety and tolerability; format: in vivo, human
How it was run: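 Single-center, randomized, double-blind, placebo-controlled, single-ascending oral dose study in healthy males aged 18–50. The test compound was given alone, with Labrasol or with sodium caprate. Dosing was fasted except one group after a high-fat breakfast. Escalations were ≥4 days apart, with ≥7-day washout per participant and safety review through ≥24 h. Monitoring covered AEs, physical exam, laboratory safety, 12-lead ECG and vital signs.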

[4] = Standard genotoxicity/mutagenicity assessments
[5] = Study-003 multiple oral dose plasma pharmacokinetics; format: in vivo, human; settings: for Accumulation ratio (Day 14/Day 1) AUC0-24 / Accumulation ratio (Day 14/Day 1) C24 / Accumulation ratio (Day 14/Day 1) Cmax: (90% CI); for level at time molar at 24 h: both, plasma, po; for level at time molar at 24 h / AUC(0-t) / Cmax / Tmax / half-life: human; for AUC(0-t) / Cmax / Tmax / half-life: in vivo
Solubility = format: physicochemical
[6] = Study-003 safety and tolerability; format: in vivo, human
[7] = Oral bioavailability in cynomolgus monkeys with permeation enhancer; format: in vivo; settings: formulated with an established PE
monkeys = experiment: Safety pharmacology and 1-month repeat-dose toxicity studies, monkeys; format: in vivo; settings: safety pharmacology and 1-month repeat-dose toxicity
rats = experiment: Safety pharmacology and 1-month repeat-dose toxicity studies, rats; format: in vivo; settings: safety pharmacology and 1-month repeat-dose toxicity
[8] = 10 mg once daily 30 min post-meal + 360 mg sodium caprate, n=6
[9] = 10 mg once daily fasted + 360 mg sodium caprate, n=8
[10] = 20 mg once daily fasted + 360 mg sodium caprate, n=9

PCSK9 in human plasma, sequence (Q8NBP7 153-692): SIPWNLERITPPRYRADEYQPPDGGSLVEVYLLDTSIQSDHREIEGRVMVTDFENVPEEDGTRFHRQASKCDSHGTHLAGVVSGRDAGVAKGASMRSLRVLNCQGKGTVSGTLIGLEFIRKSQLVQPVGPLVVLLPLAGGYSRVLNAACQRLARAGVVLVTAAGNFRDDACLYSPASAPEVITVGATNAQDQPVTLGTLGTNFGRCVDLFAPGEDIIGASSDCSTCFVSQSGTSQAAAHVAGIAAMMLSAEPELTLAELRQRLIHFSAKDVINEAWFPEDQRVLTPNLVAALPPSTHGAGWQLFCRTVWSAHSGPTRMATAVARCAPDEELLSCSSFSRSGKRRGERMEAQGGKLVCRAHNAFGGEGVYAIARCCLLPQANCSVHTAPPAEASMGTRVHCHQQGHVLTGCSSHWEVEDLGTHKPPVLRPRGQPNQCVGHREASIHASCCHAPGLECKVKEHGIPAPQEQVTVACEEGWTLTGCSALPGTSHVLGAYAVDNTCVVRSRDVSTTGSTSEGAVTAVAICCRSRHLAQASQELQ

## COc1ccc(C[C@@H]2NC(=O)[C@H]([C@@H](C)O)NC(=O)[C@@H]3[C@@H]4CCN3C(=O)[C@@H]3Cc5cn(c6ccc(F)cc56)CCCCCCN(Cc5ccc(cc5)CCNC(=O)[C@]5(C)CCCN5C2=O)C(=O)CCC(=O)N[C@@H](C)C(=O)N[C@H](CNC(=O)CCCCC[N+](C)(C)C)C(=O)N[C@@H](Cc2cccc(c2)CNC(=O)CO4)C(=O)N3)cc1 [MK-0616]
PCSK9 in human plasma
  IC50: 2.5 nM
[1]
  Papp: 0.71 ×10⁻⁶ cm/s
[2]
  Fold lower Cmax in the absence of 1,800 mg Labrasol vs same dose in the PE: > 5 fold
[3]; Study-001
  Deaths or serious AEs: No deaths or serious AEs
[3]; Study-001, n=28 of n=51 administered MK-0616
  Participants with ≥1 AE: 54.9%
[3]; Study-001, single-dose oral administration
  Tolerability: generally well tolerated
[4]
  Genotoxicity / mutagenicity: not genotoxic or mutagenic
[5]; [8]
  Accumulation ratio (Day 14/Day 1) AUC0-24: 1.90 (1.42, 2.55) h•nmol/L
  Accumulation ratio (Day 14/Day 1) C24: 2.01 (1.51, 2.67) nmol/L
  Accumulation ratio (Day 14/Day 1) Cmax: 1.60 (1.17, 2.21) nmol/L
[5]; [9]
  Accumulation ratio (Day 14/Day 1) AUC0-24: 1.46 (1.13, 1.88) h•nmol/L
  Accumulation ratio (Day 14/Day 1) C24: 1.32 (1.03, 1.70) nmol/L
  Accumulation ratio (Day 14/Day 1) Cmax: 1.51 (1.15, 1.99) nmol/L
[5]; 10 mg vs same dose fasting
  Delay of Day 14 Tmax by low-fat breakfast 30 minutes prior to dose: approximately 6 hours
[5]; [10]
  Accumulation ratio (Day 14/Day 1) AUC0-24: 1.97 (1.54, 2.54) h•nmol/L
  Accumulation ratio (Day 14/Day 1) C24: 1.81 (1.42, 2.31) nmol/L
  Accumulation ratio (Day 14/Day 1) Cmax: 2.04 (1.56, 2.68) nmol/L
[5]; all doses evaluated in Study-003
  Plasma accumulation: approximately 2 fold
[5]; 20 mg once daily, C24, Day 14, 20 mg once daily fasted + 360 mg sodium caprate, n=9, footnote: median (min, max)
  level at time molar at 24 h: 11.1 nM
[5]; 20 mg, C24, Day 1, 20 mg once daily fasted + 360 mg sodium caprate, n=9, geometric mean (95% CI)
  level at time molar at 24 h: 6.13 nM
[5]; AUC0-24, Day 1, 20 mg once daily fasted + 360 mg sodium caprate, statin-treated, n=9, geometric mean (95% CI)
  AUC(0-t): 0.142 µM·h
[5]; AUC0-24, Day 14, 20 mg once daily fasted + 360 mg sodium caprate, n=9, geometric mean (95% CI)
  AUC(0-t): 0.28 µM·h
[5]; Day 1, 20 mg once daily fasted + 360 mg sodium caprate, n=9, geometric mean (95% CI)
  Cmax: 7.87 nM
[5]; Day 14, 20 mg once daily fasted + 360 mg sodium caprate, n=9, geometric mean (95% CI)
  Cmax: 16.1 nM
[5]; Day 14, all fasted doses
  Tmax: < 2 h
[5]; Day 14, 20 mg once daily fasted + 360 mg sodium caprate, n=9, median (min, max)
  Tmax: 1.8 h
[5]; t1/2, Day 14, 20 mg once daily fasted + 360 mg sodium caprate, n=9, geometric mean (% geometric CV)
  half-life: 244 h
[5]; t1/2, range, Day 14, across dose regimens
  half-life: 178 to 244 h
[5]; once daily dosing, all dosing regimens
  Time to steady state: by the end of the first week; also recorded: after 1 week
Solubility
  solubility: 7800 µg/mL
Solubility; pH 7
  solubility: > 7000 µg/mL
[6]; Study-003
  Deaths or serious AEs: No deaths or serious AEs
[6]; Study-003, 14 days of daily oral dosing
  Tolerability: generally well tolerated
[6]; Study-003, n=1
  Drug-related AE: dizziness: 3.2%
  Drug-related AE: dry mouth: 3.2%
  Drug-related AE: dyspepsia: 3.2%
  Drug-related AE: flushing: 3.2%
  Drug-related AE: hunger: 3.2%
  Drug-related AE: insomnia: 3.2%
[6]; Study-003, n=2
  Drug-related AE: gastroesophageal reflux disease: 6.5%
[6]; Study-003, n=7 of 31
  Participants with 1 or more drug-related AEs: 22.6%
[6]; Study-003, n=21 of n=31 administered MK-0616
  Participants with 1 or more AEs: 67.7%
[7]
  Oral bioavailability: demonstrated oral bioavailability
monkeys
  Tolerability: well tolerated
rats
  Tolerability: well tolerated
